{
  "source": "paper PMC11539713",
  "about": "(Malaria Journal, 2024)",
  "key": {"CYP enzymes": {"system": "CYP enzymes", "experiment": "Enzyme phenotyping with", "assay_type": "in vitro ADME, human", "conditions": "for Effect of inhibitor on formation of ART-M in HLMs: ART 1 μM, HLMs 1 mg/mL, 1 mM 1-ABT, 1 μM ketoconazole"}, "PfDd2 [1]": {"system": "PfDd2", "conditions": "cited from earlier work"}, "CYP3A": {"system": "CYP3A", "conditions": "read-out: Inhibition constant Ki of CYP3A; cited from earlier work"}, "[2]": {"conditions": "cited from earlier work"}, "Pf3D7 [3]": {"system": "Pf3D7", "experiment": "In vitro drug susceptibility, SYBR Green I fluorometric method, Pf3D7", "assay_type": "cell-based", "conditions": "Plasmodium falciparum", "summary_of_the_method": "(§1)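 Synchronous ring-stage P. falciparum culture at final 0.5% parasitaemia and 2% haematocrit, exposed to test compound. Chloroquine served as positive control and 0.1% DMSO as negative control. Growth was read by SYBR Green I fluorescence. MIC50/MIC90 came from nonlinear regression of log-transformed concentrations, averaged over two independent experiments each run in duplicate.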"}, "[4]": {"assay_type": "in vivo, human", "conditions": "for fAUC0-t: area under the free plasma concentration–time curve; for fCmax: maximum free plasma concentration", "summary_of_the_method": "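Subjects were six healthy non-smoking men, 20–26 y, BMI 20–25 kg/m2. Each received oral test compound 125 mg plus piperaquine 750 mg per dose over two days. Venous blood was drawn 0–48 h, and plasma was stored at −80 °C. Samples were prepared by acetonitrile precipitation with deuterated internal standard and analysed by LC-HRMS. Non-compartmental analysis used observed Cmax/Tmax, AUC0-t by linear trapezoidal rule, and CL/F = dose/AUC0-t.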"}, "[5]": {"experiment": "Plasma protein binding by ultrafiltration", "assay_type": "in vitro ADME", "conditions": "human, pooled human plasma"}, "PfDd2 [6]": {"system": "PfDd2", "experiment": "In vitro drug susceptibility, SYBR Green I fluorometric method, PfDd2", "assay_type": "cell-based", "conditions": "Plasmodium falciparum", "summary_of_the_method": "as §1"}, "[7]": {"experiment": "Enzyme kinetics of ART metabolism in human liver microsomes", "assay_type": "in vitro ADME", "conditions": "HLMs 0.5 mg/mL; for microsomal CLint: CLint,H, Vmax/Km, 15 min"}, "[8]": {"conditions": "cited from earlier work", "remark": "listed apart in the source"}, "Pf3D7 [9]": {"system": "Pf3D7", "conditions": "cited from earlier work"}, "[10]": {"conditions": "read-out: Antiplasmodial activity (literature data)"}},
  "note": "Several values for one entry are separate records, joined by “and”; a condition that tells them apart may be missing. Equal entries are not always repeated. Where two headings read alike, the source gives them in different places.",
  "data": [
    {"smiles": "CC(=O)N1CCN(c2ccc(OCC3COC(Cn4ccnc4)(c4ccc(Cl)cc4Cl)O3)cc2)CC1", "note": "(stereo not shown) [ketoconazole]", "values": [
      {"measurement": "Effect of inhibitor on formation of ART-M in HLMs", "setting": "CYP enzymes", "value": "completely inhibited"}
    ]},
    {"smiles": "C[C@H]1[C@@H](O)O[C@@H]2O[C@@]3(C)CC[C@H]4[C@H](C)CC[C@@H]1[C@@]24OO3", "note": "[dihydroartemisinin]", "values": [
      {"measurement": "MIC50", "setting": "PfDd2 [1]", "value": "~ 1.0 nM"}
    ]},
    {"smiles": "Nn1nnc2ccccc21", "note": "[1-ABT]", "values": [
      {"measurement": "Effect of inhibitor on formation of ART-M in HLMs", "setting": "CYP enzymes", "value": "completely inhibited"},
      {"measurement": "Effect of inhibitor on formation of trace metabolite isomer M1", "setting": "CYP enzymes; ART in HLMs", "value": "inhibited completely"}
    ]},
    {"smiles": "Clc1ccc2c(N3CCN(CCCN4CCN(c5ccnc6cc(Cl)ccc56)CC4)CC3)ccnc2c1", "note": "[piperaquine]", "values": [
      {"measurement": "Ki", "setting": "CYP3A", "value": 680, "unit": "nM"},
      {"measurement": "Plasma protein binding", "setting": "[2]", "value": 97.4, "unit": "%"}
    ]},
    {"smiles": "C[C@@H]1CC[C@H]2[C@@H](C)C(=O)O[C@@H]3O[C@@]4(C)CC[C@@H]1[C@]32OO4", "note": "[ART, Artemisinin]", "values": [
      {"measurement": "MIC50", "setting": "Pf3D7 [3]", "value": 0.0101, "unit": "µM"},
      {"measurement": "MIC90", "setting": "Pf3D7 [3]", "value": "0.0139 ± 0.0005", "unit": "µM"},
      {"measurement": "fAUC0-t", "setting": "[4]; Day-1", "value": "155.6 ± 27.6", "unit": "nmol/L⋅h"},
      {"measurement": "fCmax", "setting": "[4]; Day-1", "value": "51.8 nM and 51.8 ± 18.0 nM"},
      {"measurement": "fAUC0-t", "setting": "[4]; Day-2", "value": "113.0 ± 20.1", "unit": "nmol/L⋅h"},
      {"measurement": "fCmax", "setting": "[4]; Day-2", "value": "43.1 ± 10.5", "unit": "nM"},
      {"measurement": "CL/F", "setting": "[4]; male, human, plasma, oral, CL/F, Day-1, dose/AUC0-t", "value": 183, "unit": "mL/min/kg"},
      {"measurement": "Tmax", "setting": "[4]; male, human, plasma, oral, Tmax, Day-1", "value": 1, "unit": "h"},
      {"measurement": "half-life", "setting": "[4]; male, human, plasma, oral, t1/2, Day-1", "value": 1.7, "unit": "h"},
      {"measurement": "Cmax", "setting": "[4]; male, human, plasma, po, Cmax, after the first oral dose, plasma", "value": 207, "unit": "nM"},
      {"measurement": "fraction unbound at 0.6 μM", "setting": "[5]", "value": 0.251},
      {"measurement": "IC50", "setting": "PfDd2 [1]; [10]", "value": "10 to 30", "unit": "nM"},
      {"measurement": "MIC50", "setting": "PfDd2 [6]", "value": 0.0204, "unit": "µM"},
      {"measurement": "MIC90", "setting": "PfDd2 [6]", "value": "0.0384 ± 0.0009", "unit": "µM"},
      {"measurement": "microsomal CLint", "setting": "[7]; formation of ART-M", "value": 27.6, "unit": "µL/min/mg"},
      {"measurement": "microsomal CLint", "setting": "[7]; substrate depletion", "value": 30.3, "unit": "µL/min/mg"},
      {"measurement": "Km at 15 min", "setting": "[7]; Km, substrate depletion", "value": 23.8, "unit": "µM"},
      {"measurement": "Bioavailability", "setting": "[8]", "value": "~ 30%"},
      {"measurement": "Elimination half-life t1/2", "setting": "[8]", "value": "~ 2 h"},
      {"measurement": "IC50", "setting": "Pf3D7 [9]; [10]", "value": "10 to 30", "unit": "nM"}
    ]},
    {"smiles": "CCN(CC)CCCC(C)Nc1ccnc2cc(Cl)ccc12", "note": "(stereo not shown) [CQ, Chloroquine diphosphate]", "values": [
      {"measurement": "MIC50", "setting": "Pf3D7 [3]", "value": 0.0106, "unit": "µM"},
      {"measurement": "MIC90", "setting": "Pf3D7 [3]", "value": "0.0163 ± 0.0031", "unit": "µM"},
      {"measurement": "MIC50 (reported data)", "setting": "PfDd2 [1]", "value": "0.062 to 0.1354", "unit": "µM"},
      {"measurement": "MIC50", "setting": "PfDd2 [6]", "value": 0.0938, "unit": "µM"},
      {"measurement": "MIC50 (reported data)", "setting": "Pf3D7 [9]", "value": "0.005 to 0.04", "unit": "µM"}
    ]}
  ]
}
